Assay results of several laboratories.
Each line is one published result; the experiments were not run side by side.
Target: SRSF protein kinase 1 (SRPK1, Homo sapiens, UniProt Q96SB4)

CNC(=O)c1ccc(Nc2ncc(C(F)(F)F)c(NCc3nccnc3N(C)S(C)(=O)=O)n2)cc1 — remaining binding (cell-free assay, competition with immobilised ligand; 0.1 µM): 51%
Cc1ccc(Nc2nccc(N(C)c3ccc4c(C)n(C)nc4c3)n2)cc1S(N)(=O)=O — inhibition (enzyme activity, inhibitor; 0.3 µM): -7%
Nc1nc(NC2CCCCC2)sc1C(=O)c1ccccc1 — remaining activity (enzyme activity, inhibitor; 10 µM): 93%
O=C(NCc1ncc(C(F)(F)F)cc1Cl)c1ccc2c(c1)C1(CCS(=O)(=O)CC1)[C@H](C1CC1)N2S(=O)(=O)c1ccc(F)cc1 — remaining binding (cell-free assay, competition with immobilised ligand; 1 µM): 72%
CNC(=O)c1cc(Oc2ccc(NC(=O)Nc3ccc(Cl)c(C(F)(F)F)c3)cc2)ccn1 — inhibition (enzyme activity, inhibitor; 0.3 µM): -2%
O=C(Nc1cnn(-c2csc(C(=O)NC3COC3)c2)c1)Nc1c(F)cccc1Cl — remaining activity (enzyme activity, inhibitor; 5 µM): 104%
FC(F)c1nc2ccccc2n1-c1nc(N2CCOCC2)nc(N2CCOCC2)n1 — remaining activity (enzyme activity, inhibitor; 10 µM): 92%
O=C(NCCCC1CCCCC1)c1ccc(CNC(=O)c2cnn(-c3ccccc3)c2C(F)(F)F)cc1 — remaining binding (cell-free assay, competition with immobilised ligand; 0.1 µM): 95%
CCN(CC)CCNC(=O)c1c(C)[nH]c(/C=C2\C(=O)Nc3ccc(F)cc32)c1C — inhibition (enzyme activity, inhibitor; 10 µM): 9%
CC/C(=N\NC(=O)NCc1cccc(O)c1)c1ccc(O)c(C)c1O — inhibition (enzyme activity, inhibitor; 0.1 µM): -11.7%
Cc1ccc(NC(=O)c2ccc(CN3CCN(C)CC3)cc2)cc1Nc1nc(-c2cccnc2)cs1 — remaining signal (cell-free assay; 0.5 µM): 98.9%
O=C(Nc1ccc(Oc2ccc(F)cc2)cc1)N1CCc2ncccc2[C@H]1c1ccc(F)cc1 — remaining binding (cell-free assay, competition with immobilised ligand; 1 µM): 94%
CN1CC(Oc2cnc(C#N)cc2-c2ccn3nc(NC(=O)C4CC4)cc3c2)C1 — inhibition (enzyme activity, inhibitor; 1 µM): -2%
COc1cc(Nc2cnc(C#N)c(O[C@H](C)CN(C)C)n2)ncc1-c1cnn(C)c1 — remaining activity (enzyme activity, inhibitor, radiometric; 1 µM): 89%
N#CC1(c2ccccn2)CCN(Cc2cc(C(=O)N3CCCC3)c(=O)n3ccccc23)CC1 — remaining binding (cell-free assay, competition with immobilised ligand; 1 µM): 85%
O=C1Nc2ccc(Cl)cc2C1=Cc1cc(Cl)c(O)c(Cl)c1 — remaining signal (cell-free assay; 0.5 µM): 106%
CS(=O)(=O)N1CCCC(NC(=O)[C@H](CCC2CCCCC2)NC(=O)c2ccc(CNC(=O)c3cnc4ccccn34)cc2)C1 (stereo partly shown) — remaining binding (cell-free assay, competition with immobilised ligand; 0.1 µM): 74%
O=C1NC(=O)c2cc(Nc3ccc(F)cc3)c(Nc3ccc(F)cc3)cc21 — remaining signal (cell-free assay; 0.5 µM): 102%
Cc1ccc(C(=O)Nc2ccc(CN3CCN(C)CC3)c(C(F)(F)F)c2)cc1C#Cc1cnc2cccnn12 — remaining activity (enzyme activity, inhibitor; 23.5 nM): 98%
Cc1ccc(NC(=O)c2ccc(C)c(C(F)(F)F)c2)cc1C#Cc1nn(C2CCC(O)CC2)c2ncnc(N)c12 (stereo not shown) — remaining signal (cell-free assay; 10 µM): 106%
C[C@@H]1CN(c2cc(-c3nn(C)c4ccc(OC5(C)CC5)cc34)ncn2)C[C@H](C)O1 — remaining binding (cell-free assay, competition with immobilised ligand; 1 µM): 88%
Cn1c(=O)n(-c2ccc(C(C)(C)C#N)cc2)c2c3cc(-c4cnc5ccccc5c4)ccc3ncc21 — remaining activity (enzyme activity, inhibitor; 10 µM): 106%
CC(C)(C)c1nc2c(s1)c1nc(N)ncc1c1ccc(NS(=O)(=O)c3c(F)cccc3F)c(F)c12 — remaining activity (enzyme activity, inhibitor, radiometric; 1 µM): 99%
N#CCCc1ccc2c(c1)-c1[nH]c3ccc([N+](=O)[O-])cc3c1CC(=O)N2 — remaining signal (cell-free assay; 0.5 µM): 107%
Nc1ncnc2occ(-c3ccc(NC(=O)Nc4cc(C(F)(F)F)ccc4F)cc3)c12 — remaining signal (cell-free assay, inhibitor; 20 µM): 59%
CCCS(=O)(=O)Nc1ccc(F)c(C(=O)c2c[nH]c3ncc(-c4ccc(Cl)cc4)cc23)c1F — inhibition (enzyme activity, inhibitor; 1 µM): < 10%
CCN(CC)c1ccc(C2=NNC(=O)CC2C)cc1[N+](=O)[O-] (stereo not shown) — remaining activity (enzyme activity, inhibitor; 10 µM): 94%
COc1cc(/C=C/C(=O)CC(=O)/C=C/c2ccc(O)c(OC)c2)ccc1O — activity vs control (enzyme activity, inhibitor; 1 µM): 57%
COc1cccc2c(NCc3ccccc3)nc(-n3c(N)nc4ccccc43)nc12 — inhibition (target engagement in cells, inhibitor, chemoproteomics; 20 mM): 5.7%
Cc1cnc(NC2CCOCC2)nc1-n1cnc(C(=O)NC(CN)c2cc(F)cc(Cl)c2)c1 (stereo not shown) — remaining activity (enzyme activity, inhibitor, radiometric; 1 µM): 96%
COc1cc2ncnc(Nc3ccc(Oc4ccccc4)c(C)c3C)c2cc1OC — inhibition (enzyme activity, inhibitor; 1 µM): 1%
FC(F)(F)Oc1cccc(-c2cnc3ccc(-c4ccncc4)nn23)c1 — activity vs control (enzyme activity, inhibitor, radiometric; 1 µM): 95%
Cc1cc(-n2nc(Cc3cc(F)cc(C(F)(F)F)c3)nc2C)ccc1C(N)=O — remaining binding (cell-free assay, competition with immobilised ligand; 1 µM): 81%
Nc1nc(Nc2ccccc2)sc1C(=O)c1c(F)cccc1F — remaining activity (enzyme activity, inhibitor; 10 µM): 6%
